In ChEMBL document CHEMBL4359825, “Synthesis of novel S-linked dihydroartemisinin derivatives and evaluation of their anticancer activity” (Eur J Med Chem, 2019):
The source made the active and inactive calls. The calls are words filed in the database; no cut-off is given here.

What was measured:
PC-3 [1] = assay: Anticancer activity against human PC3 cells assessed as cell viability measured after 72 hrs by MTT assay (reference value: 100 +/- 18.8 %); format: functional; parameters: concentration or dose not given beside the values
A-431 = assay: Anticancer activity against human A431 cells assessed as cell viability measured after 72 hrs by MTT assay (reference value: 100 +/- 11.7 %); format: functional; parameters: concentration or dose not given beside the values
HepG2 [2] = assay: Anticancer activity against human HepG2 cells assessed as cell viability measured after 72 hrs by MTT assay (reference value: 100 +/- 6.5 %); format: functional; parameters: concentration or dose not given beside the values
A549 = assay: Anticancer activity against human A549 cells assessed as cell viability measured after 72 hrs by MTT assay (reference value: 100 +/- 9.6 %); format: functional; parameters: concentration or dose not given beside the values
PC-3 [3] = assay: Anticancer activity against human PC3 cells assessed as reduction in cell viability measured after 72 hrs by MTT assay; format: functional, cell-based; settings: PC-3, 72 h
HepG2 [4] = assay: Anticancer activity against human HepG2 cells assessed as reduction in cell viability measured after 72 hrs by MTT assay; format: functional, cell-based; settings: HepG2, 72 h
PC-3 [5] = assay: Anticlonogenic activity against human PC3 cells assessed as reduction in colony formation incubated for 72 hrs supplemented with fresh medium containing measured after 15 days by colony formation assay; format: functional, cell-based
Outline: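 Clonogenic assay: PC-3 seeded at 500 cells/well in six-well plates, allowed to adhere overnight, then treated. Medium and compound renewed every 72 h over 15 days. Colonies fixed with 3.7% formaldehyde for 20 min, stained with 0.4% crystal violet and counted. Three experiments, each in quadruplicate, expressed as fold change versus control.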

PC-3 [6] = assay: Induction of reactive oxygen species generation in human PC3 cells assessed as increase in intracellular ROS level at 3 to 10 uM incubated for 3 hrs by CM-H2DCFDA staining based fluorescence microscopy analysis; format: functional, cell-based
Outline: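 Approx. 1×10^5 PC-3 cells per well treated 3 h at 3 or 10 μM; medium replaced with 10 μM CM-H2DCFDA for 30 min in dark at 37 °C, nuclei counterstained Hoechst 33342 (1 μg/mL) 15 min at room temperature; fluorescence microscopy, percentage ROS-producing cells scored versus vehicle.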

PC-3 [7] = assay: Cytotoxicity against human PC3 cells assessed as reduction in cell viability at 3 to 10 uM pretreated with NAC for 2 hrs followed by compound addition and measured after 72 hrs by MTT assay; format: functional, cell-based
Outline: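 PC-3 cells in 96-well plates pretreated 2 h with N-acetyl cysteine (20 μM), then exposed to 3 or 10 μM test agent for 72 h. Viability read by MTT as in the standard protocol, absorbance 570 nm, relative to DMSO control. Three separate experiments.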

PC-3 [8] = assay: Cell cycle arrest in human PC3 cells assessed as accumulation at G0/G1 phase at 3 uM measured after 48 hrs by RNase/propidium iodide staining based flow cytometry analysis (reference value: 42.59 %); format: functional
PC-3 [9] = assay: Cell cycle arrest in human PC3 cells assessed as accumulation at S phase at 10 uM measured after 48 hrs by RNase/propidium iodide staining based flow cytometry analysis (reference value: 22.40 %); format: functional
PC-3 [10] = assay: Induction of apoptosis in human PC3 cells assessed as cell shrinkage at 3 to 10 uM after 72 hrs by phase contrast microscopy; format: functional, cell-based
Outline: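 PC-3 cells in exponential growth exposed to 3 or 10 μM for 72 h, washed gently with PBS, and apoptotic morphology recorded by phase-contrast microscopy.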

PC-3 [11] = assay: Induction of apoptosis in human PC3 cells assessed as decrease in pro-caspase-3 level after 72 hrs by Western blot analysis; format: functional, cell-based
Outline: (§1)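 Western blot: PC-3 seeded 1.25 × 10^5/well, exposed to 0.1–10 μM for 72 h. Lysed in 2× SDS buffer and sonicated; 20–25 μg protein run on 12% SDS gel, transferred to PVDF, blocked in 5% BSA/TBST. Primary antibodies overnight, secondary 1 h; ECL detection, β-actin loading control.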

PC-3 [12] = assay: Induction of apoptosis in human PC3 cells assessed as decrease in pro-caspase-9 level after 72 hrs by Western blot analysis; format: functional, cell-based; outline: as §1
PC-3 [13] = assay: Induction of apoptosis in human PC3 cells assessed as down-regulation of BCL-xL expression measured after 72 hrs by Western blot analysis; format: functional, cell-based; outline: as §1
PC-3 [14] = assay: Antimigratory activity against human PC3 cells assessed as reduction in cell migration at 10 uM measured upto 24 hrs in presence of pan-caspase inhibitor Z-VAD-fmk by scratch wound healing assay; format: functional, cell-based
Outline: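 PC-3 monolayers pretreated 2 h with pan-caspase inhibitor Z-VAD-FMK (10 μM) before scratching and treatment with test agent. Wound closure imaged by phase contrast at 0, 12 and 24 h.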

PC-3 [15] = assay: Antimetastatic activity against human PC3 cells assessed as inhibition of MMP-2 at 3 to 10 uM measured after 48 hrs by gelatin zymography; format: functional, cell-based
Outline: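 PC-3 monolayers scratched, then treated with 3 or 10 μM for 48 h in serum-containing medium, then 24 h in serum-free medium. Conditioned medium run non-reduced on 7.5% SDS-PAGE containing gelatin 4 mg/mL. Gel washed in 2.5% Triton X-100, incubated 24 h at 37 °C in Tris pH 7.5 with CaCl2/ZnCl2, Coomassie stained; lysis seen as clear bands.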

PC-3 [16] = assay: Antimigratory activity against human PC3 cells assessed as reduction in cell migration at 3 to 10 uM measured after 48 hrs by transwell assay; format: functional, cell-based
Outline: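 Transwell migration through 8.0 μm polycarbonate membranes: 40,000 PC-3 cells in serum-free medium in the upper chamber with 3 or 10 μM; RPMI-1640 with 10% FBS below. After 48 h, non-migrated cells swabbed off. Migrated cells fixed in 75% ethanol for 10 min, Hoechst stained and counted per field versus DMSO.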

PC-3 [17] = assay: Downregulation of BCL-xL mRNA expression in human PC3 cells at 3 to 10 uM measured after 72 hrs by TRIzol dye based RT-PCR analysis; format: functional, cell-based
Outline: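 PC-3 (1.25 × 10^5/well) treated 72 h with 3 or 10 μM. Total RNA extracted with TRIzol; cDNA made from 2 μg RNA. SYBR qPCR: 95 °C 10 min, then 40 cycles of 95 °C/60 °C. Expression normalised to GAPDH by 2^-ΔΔCt; three experiments.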

PC-3 [18] = assay: Induction of cell death in human PC3 cells measured after 72 hrs by propidium iodide staining based flow cytometry analysis; format: functional
Outline: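 PC-3 cells in six-well plates exposed to 3 or 10 μM for 72 h, 0.1% DMSO vehicle as control; cells harvested, PBS-washed, stained with propidium iodide (5 μg/mL) 20 min at 4 °C; percentage dead cells read by flow cytometry; t-test against vehicle.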

[19] = target: Peptidyl-prolyl cis-trans isomerase NIMA-interacting 1 (Homo sapiens) (UniProt Q13526); assay: Inhibition of Pin1 in human PC3 cells assessed as downregulation of cyclin D1 measured after 72 hrs by Western blot analysis; format: cell-based
Chain of Peptidyl-prolyl cis-trans isomerase NIMA-interacting 1 (Homo sapiens) (Q13526 whole entry): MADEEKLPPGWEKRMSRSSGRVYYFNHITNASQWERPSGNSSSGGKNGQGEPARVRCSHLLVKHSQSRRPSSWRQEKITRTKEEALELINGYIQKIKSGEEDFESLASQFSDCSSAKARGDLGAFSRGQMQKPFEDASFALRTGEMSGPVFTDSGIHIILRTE
Outline: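 PC-3 cells (1.25×10^5 per well) exposed 72 h to 0.1, 0.3, 1, 3 or 10 μM; lysed in 2× SDS buffer, sonicated, BCA-quantified; 20-25 μg protein on 12% SDS gel, PVDF, 5% BSA block, primary antibody overnight, secondary 1 h; ECL detection, β-actin loading control.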

PC-3 [20] = assay: Downregulation of Pin1 expression in human PC3 cells at 3 to 10 uM measured after 72 hrs by Western blot analysis; format: functional, cell-based; outline: as §1
PC-3 [21] = assay: Downregulation of cMyc in human PC3 cells at 3 to 10 uM measured after 72 hrs by Western blot analysis; format: functional, cell-based; outline: as §1

COC(=O)Cc1ccc(S[C@@H]2O[C@@H]3O[C@@]4(C)CC[C@H]5[C@H](C)CC[C@@H]([C@H]2C)[C@@]35OO4)cc1
Activity (PC-3 [1]): 28%
Activity (A-431): 35%
Activity (HepG2 [2]): 50%
Activity (A549): 68%
IC50 (PC-3 [3]): 6.13 µM
IC50 (HepG2 [4]): 6.08 µM
Activity (PC-3 [5]): Dose-dependent effect
Activity (PC-3 [6]): Active
Activity (PC-3 [7]): inactive
Activity (PC-3 [8]): 54.49%
Activity (PC-3 [9]): 13.21%
Activity (PC-3 [10]): Active
Activity (PC-3 [11]): Dose-dependent effect
Activity (PC-3 [12]): Dose-dependent effect
Activity (PC-3 [13]): Dose-dependent effect
inhibition (PC-3 [14]): inactive
inhibition (PC-3 [15]): Dose-dependent effect
Activity (PC-3 [16]): Active
Activity (PC-3 [17]): Active
Activity (PC-3 [18]): Dose-dependent effect
inhibition [19]: Dose-dependent effect
Activity (PC-3 [20]): Active
Activity (PC-3 [21]): Active
